# Measured values: ChEMBL document CHEMBL4261658, “4-Hydroxy-3-nitro-5-ureido-benzenesulfonamides Selectively Target the Tumor-Associated Carbonic Anhydrase Isoforms IX and XII Showing Hypoxia-Enhanced Antiproliferative Profiles” (J Med Chem, 2018)
# What was measured:
# PC-3 [1] = experiment: Cytotoxicity against human PC3 cells assessed as reduction in cell viability after 48 hrs under normoxic conditions by MTT assay; assay type: functional, cell-based; conditions: for IC50: PC-3, 48 h
# Outline: (§1)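 Cells cultured in high-glucose DMEM with 20% FBS at 37 °C and 5% CO2, seeded at 1x10^4/well, then dosed 24 h later (0–200 μM) for 48 h. Hypoxia: 1% O2, 5% CO2, balance N2 in a hypoxic workstation; normoxia: 20% O2 in air, 5% CO2. MTT (1 mg/ml) for 30 min at 37 °C, formazan dissolved in DMSO, A550. Untreated control set to 100%; quadruplicates, ≥3 cell batches, mean ± S.E.M.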
# MDA-MB-231 [2] = experiment: Potency index, ratio of cytotoxicity against human MDA-MB-231 cells assessed as reduction in cell viability at 100 uM after 48 hrs under hypoxic conditions by MTT assay to cytotoxicity against human MDA-MB-231 cells assessed as reduction in cell viability at 100 uM after 48 hrs under normoxic conditions by MTT assay; assay type: functional
# MDA-MB-231 [3] = experiment: Cytotoxicity against human MDA-MB-231 cells assessed as reduction in cell viability after 48 hrs under normoxic conditions by MTT assay; assay type: functional, cell-based; conditions: for IC50: MDA-MB-231, 48 h; outline: as §1
# HT-29 [4] = experiment: Cytotoxicity against human HT-29 cells assessed as cell viability at 100 uM after 48 hrs under hypoxic conditions by MTT assay (reference value: 100%); assay type: functional; conditions: Homo sapiens, HT-29, 48 h; read-out: Activity; outline: as §1
# HT-29 [5] = experiment: Cytotoxicity against human HT-29 cells assessed as reduction in cell viability after 48 hrs under hypoxic conditions by MTT assay; assay type: functional, cell-based; conditions: for IC50: HT-29, 48 h; outline: as §1
# Homo sapiens = species: Homo sapiens; experiment: Selectivity ratio of Ki for carbonic anhydrase 2 (unknown origin) to Ki for carbonic anhydrase 9 (unknown origin)
# HT-29 [6] = experiment: Cytotoxicity against human HT-29 cells assessed as cell viability at 300 uM after 48 hrs under hypoxic conditions by MTT assay (reference value: 100%); assay type: functional; conditions: HT-29, 48 h, read-out: Activity
# HT-29 [7] = experiment: Cytotoxicity against human HT-29 cells assessed as reduction in cell viability after 48 hrs under normoxic conditions by MTT assay; assay type: functional, cell-based; conditions: for IC50: HT-29, 48 h; outline: as §1
# MDA-MB-231 [8] = experiment: Cytotoxicity against human MDA-MB-231 cells assessed as cell viability at 200 uM after 48 hrs under hypoxic conditions by MTT assay (reference value: 100%); assay type: functional; conditions: MDA-MB-231, 48 h, read-out: Activity; outline: as §1
# PC-3 [9] = experiment: Cytotoxicity against human PC3 cells assessed as cell viability at 200 uM after 48 hrs under hypoxic conditions by MTT assay (reference value: 100%); assay type: functional; conditions: PC-3, 48 h, read-out: Activity; outline: as §1
# MDA-MB-231 [10] = experiment: Cytotoxicity against human MDA-MB-231 cells assessed as cell viability at 30 uM after 48 hrs under normoxic conditions by MTT assay (reference value: 100%); assay type: functional; conditions: MDA-MB-231, 48 h, read-out: Activity; outline: as §1
# PC-3 [11] = experiment: Cytotoxicity against human PC3 cells assessed as cell viability at 30 uM after 48 hrs under hypoxic conditions by MTT assay (reference value: 100%); assay type: functional; conditions: PC-3, 48 h, read-out: Activity; outline: as §1
# Carbonic anhydrase 9 = Carbonic anhydrase 9 (Homo sapiens, UniProt Q16790); experiment: Inhibition of carbonic anhydrase 9 (unknown origin) preincubated for 15 mins by stopped flow CO2 hydration assay
# HT-29 [12] = experiment: Cytotoxicity against human HT-29 cells assessed as cell viability at 100 uM after 48 hrs under normoxic conditions by MTT assay (reference value: 100%); assay type: functional; conditions: Homo sapiens, HT-29, 48 h; read-out: Activity; outline: as §1
# PC-3 [13] = experiment: Cytotoxicity against human PC3 cells assessed as cell viability at 100 uM after 48 hrs under normoxic conditions by MTT assay (reference value: 100%); assay type: functional; conditions: PC-3, 48 h, read-out: Activity; outline: as §1
# HT-29 [14] = experiment: Cytotoxicity against human HT-29 cells assessed as cell viability at 30 uM after 48 hrs under normoxic conditions by MTT assay (reference value: 100%); assay type: functional; conditions: Homo sapiens, HT-29, 48 h; read-out: Activity; outline: as §1
# PC-3 [15] = experiment: Cytotoxicity against human PC3 cells assessed as reduction in cell viability after 48 hrs under hypoxic conditions by MTT assay; assay type: functional, cell-based; conditions: for IC50: PC-3, 48 h; outline: as §1
# MDA-MB-231 [16] = experiment: Cytotoxicity against human MDA-MB-231 cells assessed as cell viability at 100 uM after 48 hrs under normoxic conditions by MTT assay (reference value: 100%); assay type: functional; conditions: MDA-MB-231, 48 h, read-out: Activity; outline: as §1
# MDA-MB-231 [17] = experiment: Cytotoxicity against human MDA-MB-231 cells assessed as reduction in cell viability after 48 hrs under hypoxic conditions by MTT assay; assay type: functional, cell-based; conditions: for IC50: MDA-MB-231, 48 h; outline: as §1
# MDA-MB-231 [18] = experiment: Cytotoxicity against human MDA-MB-231 cells assessed as cell viability at 100 uM after 48 hrs under hypoxic conditions by MTT assay (reference value: 100%); assay type: functional; conditions: MDA-MB-231, 48 h, read-out: Activity; outline: as §1
# MDA-MB-231 [19] = experiment: Cytotoxicity against human MDA-MB-231 cells assessed as cell viability at 30 uM after 48 hrs under hypoxic conditions by MTT assay (reference value: 100%); assay type: functional; conditions: MDA-MB-231, 48 h, read-out: Activity; outline: as §1
# MDA-MB-231 [20] = experiment: Cytotoxicity against human MDA-MB-231 cells assessed as cell viability at 200 uM after 48 hrs under normoxic conditions by MTT assay (reference value: 100%); assay type: functional; conditions: MDA-MB-231, 48 h, read-out: Activity; outline: as §1
# PC-3 [21] = experiment: Cytotoxicity against human PC3 cells assessed as cell viability at 200 uM after 48 hrs under normoxic conditions by MTT assay (reference value: 100%); assay type: functional; conditions: PC-3, 48 h, read-out: Activity; outline: as §1
# PC-3 [22] = experiment: Cytotoxicity against human PC3 cells assessed as cell viability at 30 uM after 48 hrs under normoxic conditions by MTT assay (reference value: 100%); assay type: functional; conditions: PC-3, 48 h, read-out: Activity; outline: as §1
# Carbonic anhydrase 12 = Carbonic anhydrase 12 (Homo sapiens, UniProt O43570)
# HT-29 [23] = experiment: Cytotoxicity against human HT-29 cells assessed as cell viability at 30 uM after 48 hrs under hypoxic conditions by MTT assay (reference value: 100%); assay type: functional; conditions: Homo sapiens, HT-29, 48 h; read-out: Activity; outline: as §1
# PC-3 [24] = experiment: Cytotoxicity against human PC3 cells assessed as cell viability at 100 uM after 48 hrs under hypoxic conditions by MTT assay (reference value: 100%); assay type: functional; conditions: PC-3, 48 h, read-out: Activity; outline: as §1
# Carbonic anhydrase 2 = Carbonic anhydrase 2 (Homo sapiens, UniProt P00918); experiment: Inhibition of carbonic anhydrase 2 (unknown origin) preincubated for 15 mins by stopped flow CO2 hydration assay
# Carbonic anhydrase 1 = Carbonic anhydrase 1 (Homo sapiens, UniProt P00915); experiment: Inhibition of recombinant human cytosolic carbonic anhydrase 1 preincubated for 15 mins by stopped flow CO2 hydration assay
# HT-29 [25] = experiment: Cytotoxicity against human HT-29 cells assessed as cell viability at 200 uM after 48 hrs under normoxic conditions by MTT assay (reference value: 100%); assay type: functional; conditions: Homo sapiens, HT-29, 48 h; read-out: Activity; outline: as §1
# HT-29 [26] = experiment: Cytotoxicity against human HT-29 cells assessed as cell viability at 200 uM after 48 hrs under hypoxic conditions by MTT assay (reference value: 100%); assay type: functional; conditions: Homo sapiens, HT-29, 48 h; read-out: Activity; outline: as §1
# Carbonic anhydrase 12, sequence (O43570 whole entry): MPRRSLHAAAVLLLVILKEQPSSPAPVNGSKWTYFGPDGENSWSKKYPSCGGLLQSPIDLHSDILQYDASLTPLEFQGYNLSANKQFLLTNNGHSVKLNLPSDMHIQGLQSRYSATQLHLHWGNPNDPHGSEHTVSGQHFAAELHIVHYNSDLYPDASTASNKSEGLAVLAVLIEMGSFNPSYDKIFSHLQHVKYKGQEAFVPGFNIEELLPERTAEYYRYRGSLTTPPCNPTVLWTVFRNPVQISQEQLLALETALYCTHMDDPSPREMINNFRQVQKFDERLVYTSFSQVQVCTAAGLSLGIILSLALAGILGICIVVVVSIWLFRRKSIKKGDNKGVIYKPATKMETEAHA
# Carbonic anhydrase 1, sequence (P00915 whole entry): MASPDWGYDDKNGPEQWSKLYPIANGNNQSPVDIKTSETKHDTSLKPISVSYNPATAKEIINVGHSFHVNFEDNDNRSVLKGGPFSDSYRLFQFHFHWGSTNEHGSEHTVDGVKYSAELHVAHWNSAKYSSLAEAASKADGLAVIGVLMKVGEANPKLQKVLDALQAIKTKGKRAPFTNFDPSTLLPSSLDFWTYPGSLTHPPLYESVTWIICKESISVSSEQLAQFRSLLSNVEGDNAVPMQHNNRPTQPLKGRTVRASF
Structure (SMILES),Activity (PC-3 [1]),IC50 (PC-3 [1]) [µM],Activity (MDA-MB-231 [3]),IC50 (MDA-MB-231 [3]) [µM],viability at 100 µM (HT-29 [4]) [%],Activity (HT-29 [5]),IC50 (HT-29 [5]) [µM],Activity (HT-29 [7]),IC50 (HT-29 [7]) [µM],viability at 200 µM (MDA-MB-231 [8]) [%],viability at 200 µM (PC-3 [9]) [%],viability at 30 µM (MDA-MB-231 [10]) [%],viability at 30 µM (PC-3 [11]) [%],Ki (Carbonic anhydrase 9) [nM],viability at 100 µM (HT-29 [12]) [%],viability at 100 µM (PC-3 [13]) [%],viability at 30 µM (HT-29 [14]) [%],Activity (PC-3 [15]),IC50 (PC-3 [15]) [µM],Ki (Carbonic anhydrase 12) [nM],also measured
NS(=O)(=O)c1cc(NC(=O)Nc2cc(C(F)(F)F)cc(C(F)(F)F)c2)c(O)c([N+](=O)[O-])c1,Dose-dependent effect,68.6,Dose-dependent effect,196,63.6,Dose-dependent effect,133,Dose-dependent effect,60.2,20.2,19.6,106,109,340,22.7,23.4,102,Dose-dependent effect,70.6,460,Ratio (MDA-MB-231 [2]): 4; Ratio Ki (Homo sapiens): 5; viability at 300 µM (HT-29 [6]): 25.6%; viability at 100 µM (MDA-MB-231 [16]): 101%; Activity (MDA-MB-231 [17]): Dose-dependent effect; IC50 (MDA-MB-231 [17]): 63.2 µM; viability at 100 µM (MDA-MB-231 [18]): 19.8%; viability at 30 µM (MDA-MB-231 [19]): 100%; viability at 200 µM (MDA-MB-231 [20]): 45.8%; viability at 200 µM (PC-3 [21]): 20.9%; viability at 30 µM (PC-3 [22]): 118%; viability at 30 µM (HT-29 [23]): 98.6%; viability at 100 µM (PC-3 [24]): 20.1%
NS(=O)(=O)c1cc(NC(=O)Nc2ccc(C(F)(F)F)cc2)c(O)c([N+](=O)[O-])c1,–,–,–,–,–,–,–,–,–,–,–,–,–,630,–,–,–,–,–,950,Ki (Carbonic anhydrase 2): 200 nM
NS(=O)(=O)c1cc(NC(=O)NCc2ccco2)c(O)c([N+](=O)[O-])c1,–,–,–,–,–,–,–,–,–,–,–,–,–,390,–,–,–,–,–,530,Ki (Carbonic anhydrase 1): > 50 µM
Nc1cc(S(N)(=O)=O)cc([N+](=O)[O-])c1O,Dose-dependent effect,> 200,Dose-dependent effect,> 200,93.2,Dose-dependent effect,> 200,Dose-dependent effect,> 200,60.2,55.3,93,81.8,210,107,91.8,95.7,Dose-dependent effect,> 200,200,viability at 200 µM (HT-29 [25]): 105%; viability at 100 µM (MDA-MB-231 [16]): 81.4%; Activity (MDA-MB-231 [17]): Dose-dependent effect; IC50 (MDA-MB-231 [17]): > 200 µM; viability at 100 µM (MDA-MB-231 [18]): 72.8%; viability at 30 µM (MDA-MB-231 [19]): 81.3%; viability at 200 µM (MDA-MB-231 [20]): 78.8%; viability at 200 µM (PC-3 [21]): 92.3%; viability at 200 µM (HT-29 [26]): 100%; viability at 30 µM (PC-3 [22]): 69.7%; viability at 30 µM (HT-29 [23]): 108%; viability at 100 µM (PC-3 [24]): 58.4%
